The values below come from ChEMBL document CHEMBL3875170, “2-Methyl-4/5-nitroimidazole derivatives potentiated against sexually transmitted Trichomonas: Design, synthesis, biology and 3D-QSAR study” (Eur J Med Chem, 2016).

Values after ≈ are worked out from the molar mass of the structure shown. Active and inactive are the calls of the source.

Series [1] relates to Trichomonas vaginalis. Description: Antiparasitic activity against metronidazole sensitive Trichomonas vaginalis ATCC 33592 after 48 hrs by trypan blue exclusion assay. Format: functional. The following applies: ATCC 33592, 48 h.
Series [2] concerns Trichomonas vaginalis. Description: Antiparasitic activity against Trichomonas vaginalis in po dosed mouse assessed as size of abscess at 100 mg/kg, po administered daily for 5 days measured 5 days post last dose (reference value: 120 mm'2). It counts as functional. The essentials: (§1)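 Six-week-old mice inoculated subcutaneously in the left hind flank with 50 µL of 2 × 10⁶ saline-washed trophozoites/mL grown in TYM. Abscess confirmed by palpation at day 7 and by fine-needle biopsy. Oral dosing in gum acacia at 50 or 100 mg/kg daily; controls received vehicle. Abscess size measured longitudinally each day and area calculated; n = 3 per group.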

A short description of series [3]: Tmax in Sprague Dawley rat at 50 mg/kg, po. It counts as ADME, organism-based. The following applies: in vivo. The essentials: (§2)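 Overnight-fasted (12–16 h) rats, n = 4 per time point, given a single oral dose of 50 mg/kg as a 12.5 mg/mL suspension in 1% w/v gum acacia and water. Blood sampled at set times up to 24 h; serum stored at −80 °C. Analysis by LC-MS/MS in positive-ion MRM mode with phenacetin as internal standard; parameters derived by non-compartmental analysis. Values are means of four rats.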

The subject of series [4] is Trichomonas vaginalis. Description: Antiparasitic activity against Trichomonas vaginalis in po dosed mouse assessed as size of abscess at 100 mg/kg, po administered daily for 7 days measured 7 days post last dose (reference value: 113 mm'2). It counts as functional. Summed up:
as §1

Series [5] in a line: Cytotoxicity against human HeLa cells after 24 hrs by MTT assay. It counts as toxicity, cell-based. The essentials: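 HeLa cells seeded at 2 × 10⁴ per well in DMEM with 10% FCS, in triplicate, and held 24 h at 37 °C in 5% CO₂. Exposed to compound dilutions for 24 h; controls received 0.05% DMSO. MTT in PBS pH 7.4 added, formazan dissolved in DMSO, OD540 read. IC50 taken as the concentration killing 50% of cells.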

For series [6], the system named is Trichomonas vaginalis. Nature of the series: Antiparasitic activity against Trichomonas vaginalis in po dosed mouse assessed as size of abscess at 50 mg/kg, po administered daily for 5 days measured 5 days post last dose (reference value: 120 mm'2). It counts as functional. Summed up: as §1
The test system of series [7] is Trichomonas vaginalis. Nature of the series: Antiparasitic activity against Trichomonas vaginalis assessed as decrease in parasite free thiol levels at MIC after 24 hrs by fluorometric thiol detector-based fluorescence microscopic method. It counts as functional. Summed up: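 Cells pelleted (700 × g, 10 min, 4 °C), washed 2–3 times in PBS, then stained 5 min in the dark with fluorometric thiol detector (pre-diluted 100×). Imaged by epifluorescence microscopy, UV-1A filter, with equal exposure times for all samples.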

Series [8] in a line: Volume of distribution at steady state in Sprague Dawley rat at 50 mg/kg, po. It counts as ADME, organism-based. The following applies: in vivo. The essentials:
as §2

A short description of series [9]: Selectivity index, ratio of IC50 for human HeLa cells to MIC for metronidazole resistant Trichomonas vaginalis ATCC 50143. It counts as toxicity, cell-based. The following applies: read-out: Selectivity Index. Summed up: (§3)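 SI is HeLa IC50 divided by parasite MIC. HeLa cells seeded at 2 × 10⁴/well in triplicate in DMEM with 10% FCS, 24 h at 37 °C in 5% CO2. Medium then replaced with compound dilutions (0.05% DMSO controls) for 24 h. Viability by MTT read at OD540; IC50 is the concentration killing 50% of cells. MIC from 48 h trypan blue parasite killing in TYM.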

Series [10] has as its system Trichomonas vaginalis. Nature of the series: Antiparasitic activity against Trichomonas vaginalis in po dosed mouse assessed as size of abscess at 50 mg/kg, po administered daily for 7 days measured 7 days post last dose (reference value: 113 mm'2). Format: functional. Summed up: as §1
Series [11] is described as follows: AUClast in Sprague Dawley rat at 50 mg/kg, po. Details: dose 50 mg/kg, route oral, time 0 - last. It counts as ADME, organism-based. The following applies: in vivo. The essentials: as §2
Series [12] has as its system Trichomonas vaginalis. Nature of the series: Antiparasitic activity against metronidazole resistant Trichomonas vaginalis ATCC 50143 after 48 hrs by trypan blue exclusion assay. The following applies: ATCC 50143, 48 h. Format: functional. Summed up: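 T. vaginalis trophozoites ([…]), log phase, grown in TYM with 10% FCS, vitamin mix and penicillin/streptomycin at 37 °C. Test agents from DMSO stocks serially diluted in TYM; DMSO/TYM vehicle controls. Anaerobic incubation at 37 °C with microscopic viability checks from 3 to 48 h by trypan blue exclusion. MIC is the lowest concentration killing all cells by 48 h. Repeated three times.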

A short description of series [13]: Cmax in Sprague Dawley rat at 50 mg/kg, po. Format: ADME, organism-based. Also noted: dose 50 mg/kg, route oral. The following applies: in vivo. Summed up: as §2
A short description of series [14]: Selectivity index, ratio of IC50 for human HeLa cells to MIC for metronidazole sensitive Trichomonas vaginalis ATCC 33592. It counts as toxicity, cell-based. The following applies: read-out: Selectivity Index. The essentials: as §3
Series [15] has as its system Trichomonas vaginalis. Nature of the series: Potency index, ratio of metronidazole MIC to compound MIC for metronidazole sensitive Trichomonas vaginalis ATCC 33592. Format: functional.
Series [16] is described as follows: Half life in Sprague Dawley rat at 50 mg/kg, po. Format: ADME, organism-based. The following applies: in vivo. Summed up: as §2
A short description of series [17]: Clearance in Sprague Dawley rat at 50 mg/kg, po. The following applies: in vivo. Format: ADME, organism-based. The essentials:
as §2

In series [18] the test system is Trichomonas vaginalis. Description: Potency index, ratio of metronidazole MIC to compound MIC for metronidazole resistant Trichomonas vaginalis ATCC 50143. Format: functional.

Usually MIC stands for the smallest concentration in the dilution series that meets the test's criterion for growth inhibition. The Tmax is the time from dosing to the highest level. Usually IC50 stands for the midpoint of a concentration-inhibition curve. A word on the Cmax: it is the peak of the concentration-time curve. A word on the half-life: it is how long it takes for the measured level to halve. Higher therefore signals slow decline. With `Cc1ncc([N+](=O)[O-])n1CC(O)CSC(=S)N1CCN(c2ccccc2)CC1` (racemic), the figures for the MIC with Trichomonas vaginalis [1] and against Trichomonas vaginalis [12] were 8.55 µM (≈ 3.6 µg/mL) and 37.1 µM (≈ 15.6 µg/mL), respectively. The Activity with Trichomonas vaginalis [2] was 1 - 5 mm2; in the series on Trichomonas vaginalis [4] it was 0.785 mm2; with Trichomonas vaginalis [6] it was 1 - 5 mm2; in the series with Trichomonas vaginalis [10] it was 1.55 mm2. Further, in [3], the Tmax came out at 4 h. The molecule also yielded an IC50 at 24 h in series [5] above 5000 µM. The result in the series with Trichomonas vaginalis [7] was Active. Moreover, in series [8], the Vdss stood at 80.6 L/kg. For the same molecule, the figures for the selectivity ratio in series [9] and in [14] were above 135 and above 584, respectively. In series [11], this molecule returned an AUClast of 149.1 ng·h/mL. Also, in series [13], the highest level (Cmax) was 35.2 ng/mL. The Ratio is listed as 2.4 in the series with Trichomonas vaginalis [15] and “<=12.7” in the series with Trichomonas vaginalis [18]. Besides, in series [16], the half-life is 5 h. This molecule displayed a CL in series [17] of 272 mL/min/kg.
As to `Cc1ncc([N+](=O)[O-])n1CC(O)CSC(=S)N1CCC(Cc2ccccc2)CC1` (racemic), the MIC in the series on Trichomonas vaginalis [1] was 14.4 µM (≈ 6.26 µg/mL); with Trichomonas vaginalis [12], 28.8 µM (≈ 12.5 µg/mL). In series [5], this molecule returned an IC50 at 24 h of 1320 µM. Also, the selectivity ratio was 45 in series [9] and 91 in series [14]. In addition, the values for the Ratio result in the series with Trichomonas vaginalis [15] and with Trichomonas vaginalis [18] were “<=2.4” and 2.5 - 12.6, respectively.
As to `Cc1ncc([N+](=O)[O-])n1CC(O)CN1CCN(c2ccccn2)CC1` (racemic), the MIC in the series with Trichomonas vaginalis [1] is 18.1 µM (≈ 6.26 µg/mL); in the series on Trichomonas vaginalis [12] it was 72.2 µM (≈ 25 µg/mL). For the same molecule, in series [5], the IC50 at 24 h was determined as 1830 µM. Further, the selectivity ratio was determined as 25 in series [9] and 101 in series [14]. The values for the Ratio entry in the series on Trichomonas vaginalis [15] and in the series on Trichomonas vaginalis [18] were “<=2.4” and “<=12.7”, respectively.
In the case of `Cc1ncc([N+](=O)[O-])n1CC(O)Cn1ccnn1` (racemic), the MIC against Trichomonas vaginalis [1] was found to be 12.4 µM (≈ 3.12 µg/mL); in the series on Trichomonas vaginalis [12] it was 99.2 µM (≈ 25 µg/mL). Moreover, the IC50 at 24 h in series [5] was above 5000 µM. The selectivity ratio in series [9] was above 50; in [14] it was above 416. In addition, the Ratio entry in the series with Trichomonas vaginalis [15] is on record as “<=2.4”; in the series on Trichomonas vaginalis [18] it was “<=12.7”.
Regarding `Cc1ncc([N+](=O)[O-])n1CCO` [METRONIDAZOLE], the MIC against Trichomonas vaginalis [1] stood at 21.1 µM (≈ 3.6 µg/mL); against Trichomonas vaginalis [12], 365 µM (≈ 62.6 µg/mL). The same molecule registered an IC50 at 24 h in series [5] above 5000 µM. Further, the values for the Activity in the series with Trichomonas vaginalis [6] and with Trichomonas vaginalis [10] were 1 - 5 mm2 and 1.57 mm2, respectively. The selectivity ratio in series [9] is above 13; in series [14], above 238.
On to `Cc1ncc([N+](=O)[O-])n1CC(O)CSC(=S)N1CCN(C(=O)OC(C)(C)C)CC1` (racemic), for which the MIC against Trichomonas vaginalis [1] came to 17.6 µM (≈ 7.82 µg/mL); against Trichomonas vaginalis [12], 70.2 µM (≈ 31.3 µg/mL). For the same molecule, in [5], the IC50 at 24 h is 689 µM. Besides, the selectivity ratio in series [9] came out at 9; in series [14] it was 39. Besides, the Ratio entry in the series with Trichomonas vaginalis [15] is on record as “<=2.4”; with Trichomonas vaginalis [18], “<=12.7”.
In the case of `Cc1ncc([N+](=O)[O-])n1CC(O)CSC(=S)N1CCN(c2cccc(Cl)c2)CC1` (racemic), the minimal inhibitory concentration (MIC) worked out at 17.2 µM (≈ 7.82 µg/mL) in the series with Trichomonas vaginalis [1] and 68.7 µM (≈ 31.3 µg/mL) against Trichomonas vaginalis [12]. For the same molecule, the IC50 at 24 h in [5] came to 1080 µM. For the same molecule, the selectivity ratio came to 15 in series [9] and 62 in [14]. For the same molecule, the Ratio entry in the series on Trichomonas vaginalis [15] is given as “<=2.4”; with Trichomonas vaginalis [18], “<=12.7”.
